The source of these data is ChEMBL document CHEMBL2424547, “Synthesis and biological analysis of benzazol-2-yl piperazine sulfonamides as 11β-hydroxysteroid dehydrogenase 1 inhibitors” (Bioorg Med Chem Lett, 2013).

Structures are written as SMILES. Activity calls are given as the source filed them. The calls are words filed in the database; no cut-off is given here.

Holding throughout (assay type): cell-based
Assay [1] concerns the target T1, 11-beta-hydroxysteroid dehydrogenase type 2 (Homo sapiens) (UniProt P80365).
T1 sequence (whole entry): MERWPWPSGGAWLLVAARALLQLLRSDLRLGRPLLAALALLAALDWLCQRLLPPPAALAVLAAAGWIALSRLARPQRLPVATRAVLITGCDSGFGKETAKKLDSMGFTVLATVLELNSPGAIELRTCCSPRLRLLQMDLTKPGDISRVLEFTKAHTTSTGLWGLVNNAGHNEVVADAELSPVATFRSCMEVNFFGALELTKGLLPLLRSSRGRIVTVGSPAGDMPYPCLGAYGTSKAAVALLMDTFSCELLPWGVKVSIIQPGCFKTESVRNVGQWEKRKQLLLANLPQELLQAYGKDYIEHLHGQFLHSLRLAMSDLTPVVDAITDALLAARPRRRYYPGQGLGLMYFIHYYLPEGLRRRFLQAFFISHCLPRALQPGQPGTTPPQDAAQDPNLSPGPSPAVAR
The assay can be described thus: Inhibition of human 11beta-HSD2 expressed in HEK293 cells assessed as [1,2,6,7-3H]-cortisol oxidation to [1,2-3H]-cortisone at 20 uM after 10 mins in presence of NAD+.

Assay [2] has as its target T2, 11-beta-hydroxysteroid dehydrogenase 1 (Homo sapiens, UniProt P28845). Description: Inhibition of human 11beta-HSD1 expressed in HEK293 cells assessed as [1,2-3H]-cortisone reduction […] measured as residual activity at 20 uM after 10 mins relative to control in presence of NADPH. The method in brief: (§1)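 Cell-free 11β-HSD1 activity assay. Compounds were first screened at a single 20 µM concentration, and IC50 values were then determined for selected compounds. Values are mean ± SD from at least three independent experiments.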
Target sequence in this assay (P28845 whole entry, looked up): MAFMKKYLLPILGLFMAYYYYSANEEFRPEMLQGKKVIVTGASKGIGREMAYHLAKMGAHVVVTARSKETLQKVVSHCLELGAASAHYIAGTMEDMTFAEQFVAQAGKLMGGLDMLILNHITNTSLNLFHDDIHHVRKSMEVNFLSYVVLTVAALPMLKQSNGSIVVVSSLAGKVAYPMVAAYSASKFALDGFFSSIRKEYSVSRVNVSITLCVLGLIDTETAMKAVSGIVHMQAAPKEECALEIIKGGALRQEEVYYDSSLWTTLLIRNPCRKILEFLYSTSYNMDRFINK

The target of assay [3] is T2, 11-beta-hydroxysteroid dehydrogenase 1. Description: Inhibition of human 11beta-HSD1 expressed in HEK293 cells assessed as [1,2-3H]-cortisone reduction […] after 10 mins in presence of NADPH. The method in brief:
as §1
Target sequence in this assay (P28845 whole entry): as the sequence (P28845 whole entry, looked up) above

Assay [4] has the same target. Description: Inhibition of human 11beta-HSD1 expressed in HEK293 cells assessed as [1,2-3H]-cortisone reduction […] measured as residual activity after 10 mins relative to control in presence of NADPH. The essentials:
as §1
Target sequence in this assay (P28845 whole entry, looked up): as above

For `Cn1c(N2CCN(S(=O)(=O)c3cccc(C(=O)NO)c3)CC2)nc2ccccc21`, the inhibition entry in assay [1] was “inactive”. The Activity in assay [2] is 60%.
On the same counts, the results for `Cc1ccc(S(=O)(=O)N2CCN(c3nc4ccccc4[nH]3)CC2)cc1` are “inactive” and 50%.
`COc1ccc(S(=O)(=O)N2CCN(c3nc4ccccc4n3C)CC2)cc1[N+](=O)[O-]`: the half-maximal inhibitory concentration (IC50) in assay [3] (read-out: IC50) was found to be 27.2 µM. Moreover, in assay [1], the inhibition entry was “inactive”.
As to `COc1ccc(S(=O)(=O)N2CCN(c3nc4ccccc4n3C)CC2)cc1OC`, the IC50 in assay [3] (read-out: IC50) was 18.5 µM. In addition, the inhibition entry in assay [1] is “inactive”.
In the case of `Cc1ccc(S(=O)(=O)N2CCN(c3nc4ccccc4n3C)CC2)cc1`, the concentration for half-maximal inhibition (IC50) in assay [3] (read-out: IC50) came out at 0.7 µM. In addition, in assay [1], the inhibition entry was “inactive”.
Taken in the same sequence, the figures for `Cn1c(N2CCN(S(=O)(=O)c3ccccc3)CC2)nc2ccccc21` were 6.4 µM and “inactive”.
As to `Cn1c(N2CCN(S(=O)(=O)c3ccc(C(=O)O)cc3)CC2)nc2ccccc21`, in assay [1], the inhibition result was “inactive”. The Activity in assay [2] was determined as 90%.
Taken in the same sequence, the figures for `Cn1c(N2CCN(S(=O)(=O)c3ccc(C(=O)NO)cc3)CC2)nc2ccccc21` were “inactive” and 90%.
For the compound `Cn1c(N2CCN(S(=O)(=O)c3ccc(C(C)(C)C)cc3)CC2)nc2ccccc21`, the half-maximal inhibitory concentration (IC50) in assay [3] (read-out: IC50) amounted to 4.8 µM. Further, in assay [1], the inhibition result was “inactive”.
In the case of `CC(C)(C)c1ccc(S(=O)(=O)N2CCN(c3nc4ccccc4o3)CC2)cc1`, the Activity in assay [4] came to 18%. In addition, the concentration for half-maximal inhibition (IC50) entry in assay [3] (hek293) is “ND(Insoluble)”. Besides, in assay [1], the inhibition result was “inactive”.
As for `COc1ccc(S(=O)(=O)N2CCN(c3nc4ccccc4n3C)CC2)cc1`, in assay [3] (read-out: IC50), the IC50 amounted to 4.2 µM. Besides, the inhibition result in assay [1] is “inactive”.
In the case of `Cc1ccc(S(=O)(=O)N2CCN(c3nc4ccccc4s3)CC2)cc1`, in assay [1], the inhibition entry is “inactive”. Further, the Activity in assay [2] came out at 89%.
On the same counts, the results for `Cc1ccc(C(=O)N2CCN(c3nc4ccccc4[nH]3)CC2)cc1` are “inactive” and 65%.
On the same counts, the results for `Cn1c(N2CCN(S(=O)(=O)c3cccc(C(=O)O)c3)CC2)nc2ccccc21` are “inactive” and 75%.

What is called IC50 is the concentration that gives 50% inhibition.
